Screens (PubChem)
Compounds with a hit are over-represented: about 12% of the library has one in this group of screens.
PKD1 inh: inhibitors of human PKD1 kinase, biochemical, fluorescence polarization; inhibition, % (no concentration beside the values); PKD1 kinase fluorescence polarization assay; AID 797, 2007; 200,000 compounds, 0.056% hits
Target sequence (Q15139 whole entry, looked up): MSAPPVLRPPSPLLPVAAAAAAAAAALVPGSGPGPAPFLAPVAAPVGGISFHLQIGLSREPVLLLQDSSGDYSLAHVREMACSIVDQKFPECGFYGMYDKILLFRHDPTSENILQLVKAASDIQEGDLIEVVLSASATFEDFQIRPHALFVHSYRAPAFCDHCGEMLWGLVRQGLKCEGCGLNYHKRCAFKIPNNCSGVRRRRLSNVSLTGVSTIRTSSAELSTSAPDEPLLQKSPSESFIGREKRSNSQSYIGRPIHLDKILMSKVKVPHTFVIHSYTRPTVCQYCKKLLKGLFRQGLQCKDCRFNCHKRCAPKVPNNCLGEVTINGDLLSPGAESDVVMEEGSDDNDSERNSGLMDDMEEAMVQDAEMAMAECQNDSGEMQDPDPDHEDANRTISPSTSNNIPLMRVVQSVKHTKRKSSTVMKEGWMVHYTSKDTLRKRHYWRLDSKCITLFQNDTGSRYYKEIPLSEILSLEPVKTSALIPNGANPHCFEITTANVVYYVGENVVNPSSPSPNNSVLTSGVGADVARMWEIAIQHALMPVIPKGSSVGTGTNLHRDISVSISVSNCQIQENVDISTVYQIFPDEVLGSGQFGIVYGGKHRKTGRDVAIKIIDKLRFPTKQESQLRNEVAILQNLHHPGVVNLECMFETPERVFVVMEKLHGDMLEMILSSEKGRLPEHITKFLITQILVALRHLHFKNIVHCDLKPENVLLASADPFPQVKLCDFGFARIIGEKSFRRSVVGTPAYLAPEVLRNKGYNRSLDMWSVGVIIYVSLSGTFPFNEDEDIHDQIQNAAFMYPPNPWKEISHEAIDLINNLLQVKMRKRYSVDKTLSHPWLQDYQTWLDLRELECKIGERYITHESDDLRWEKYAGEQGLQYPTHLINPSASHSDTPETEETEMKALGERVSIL
Rad51 HR inh: human RAD51 strand exchange inhibitors, primary screen, biochemical, fluorescence | 200,000 compounds, 0.085% hits | hRad51 DNA strand exchange, fluorescence dequenching | AID 1385, 2008 | DNA repair protein RAD51 homolog 1 (Homo sapiens), Q06609 | inhibition, % at 10 µM;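 active means inhibition above 40% at the single screening dose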
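material = hRad51 filaments on single-stranded DNA | reagent = Donor/quencher-labelled 47-bp dsDNA substrate | compound = 10 µM final, single point | schedule = strand-exchange reaction 15 min at room temperature | measured by = fluorescein emission 520 nm, excitation 485 nm | read-out basis = % inhibition versus plate control and blank means | benchmarks = plate controls and plate blanks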
L major viab: Leishmania major promastigote growth inhibition, primary screen; Leishmania major promastigotes, resazurin fluorescence viability; inhibition, % at 10 µM; 200,000 compounds, 9% hits;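 further: promastigotes grown with compound for 44 hours at 28 °C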
Wee1 stabilizer: Wee1 degradation inhibitors, primary screen, cell-based, HeLa, Wee1K328M-luciferase, luminescence; Wee1-like protein kinase (Homo sapiens), P30291; HeLa Luc-Wee1K328M stability; 100% = proteasome inhibitor MG132 effect; reporter increase, % at 5 µM; 220,000 compounds, 1.2% hits;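 active means activation above the mean of all tested compounds plus 3 SD, set per screening run, cut at about 8.8% in these data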;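 further: cells exposed to compound for 20 h before luminescence read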
Arbovirus anti: antivirals against arbovirus infection, primary screen, cell-based, full library, 10K replicate subset; arbovirus infection cell-based antiviral screen; 200,000 compounds, 0.37% hits; inhibition, % at 10 µM; AID 1251, 2008; in the data active means inhibition above about 30%
CHOP inhibitor: inhibitors of CHOP promoter induction, primary screen, cell-based, unfolded protein response, luciferase reporter | CHO-K1 CHOP-promoter luciferase, tunicamycin-induced, 15-18 h | inhibition, % at 10 µM | 220,000 compounds, 3.8% hits | AID 2732, 2010;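 active means compounds that reduced the stress-induced luciferase reporter signal by more than about 70% of percent inhibition, limit read from the data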
A number is an active result; - = inactive; . = no result shown. Unless noted, no stated cut-off is given here; in the data, active means inhibition above about 50%; inactive means the rest.

SMILES	PKD1 inh	Rad51 HR inh	L major viab	Wee1 stabilizer	Arbovirus anti	CHOP inhibitor
N#Cc1c(Oc2ccc3ccccc3c2)sc(C(=O)c2ccccc2)c1N	-	-	-	-	-	-
CC(C)(C)NC(=O)C(c1cccs1)N(CC1CCCO1)C(=O)c1ccc(-c2ccccc2)[nH]1 (stereo unspecified)	-	-	-	-	-	-
COc1cccc(-n2c(SCC(=O)N3CCc4ccccc43)nnc2-c2c[nH]c3ccccc23)c1	-	-	-	-	-	90.4
COC(=O)c1cc(-n2cccc2)ccc1N1CCOCC1	.	-	.	-	.	-
O=C(NNC(=O)c1ccccc1O)c1ccc(Cl)cc1	-	-	-	-	-	-
Cc1cc(NS(=O)(=O)c2ccc(NC(=O)CSc3nc4ncccc4[nH]3)cc2)nc(C)n1	.	-	.	-	.	-
CN(CC(=O)Nc1ccc(S(=O)(=O)N2CCCC2)cc1)Cc1cccc(Cl)c1Cl	-	-	99	-	-	-
CN(c1ccccc1)c1nc(N)c([N+](=O)[O-])c(N2CCOCC2)n1	.	-	.	-	.	-
O=C(c1noc2c1CCCC2)N1CCC(CO)(Cc2ccccc2Cl)CC1	-	-	-	-	-	-
O=C(NC(=S)Nc1cc(C(F)(F)F)ccc1Cl)c1ccccc1	-	-	-	-	-	89
CC(C)Cn1c(=S)[nH]c2ccccc2c1=O	-	-	-	-	-	-
O=C(Nc1ccc(Cl)c(Cl)c1)Nc1nnc(CSc2ccccc2)s1	-	.	-	-	-	77
CCOC(=O)N1CCC(N2C(=O)c3ccccc3C2Nc2cc(C)cc(C)c2)CC1 (stereo unspecified)	.	-	.	-	.	-
CC(C)(C)c1ccc(-c2cc(C(=O)NNC(=O)Nc3ccccc3)c3ccccc3n2)cc1	-	-	-	-	-	94
COCCn1c(N)c(N(Cc2ccccc2)C(=O)c2oc3ccccc3c2C)c(=O)[nH]c1=O	-	-	-	-	-	-
CCOC(=O)c1ccccc1NC(=O)c1c(F)c(F)c(F)c(F)c1F	-	-	-	-	-	73.3
CCOc1ccc(-n2c(=O)c3ccccc3c3ccccc3c2=O)cc1	.	-	.	-	.	-
CCOc1cc(/C=N/NC(=O)c2cc(-c3cccnc3)nc3ccccc23)ccc1O	-	-	-	-	-	-
O=C(C[n+]1cc(-c2ccccc2)n2c1CCCCC2)c1ccc(Br)cc1	-	-	98.7	-	-	-
Cc1ccc(C(=O)NC(=C(Cl)Cl)S(=O)(=O)c2ccc(Cl)cc2)cc1	-	-	-	-	-	78
O=C(NCc1ccccc1)Nc1cccn(Cc2ccccc2)c1=O	-	-	-	-	-	-
O=C1CC2(CCCC2)Oc2ccccc21	.	-	.	.	.	.
CCOC(=O)c1c(NC(=O)CN2CCCCC2)sc(CN(C)C)c1-c1ccccc1	-	-	52	-	-	-
CCN(C(=O)COc1ccc(C)nc1[N+](=O)[O-])C1CCS(=O)(=O)C1 (stereo unspecified)	-	-	51	-	-	-
CC(C)c1nc(SCC(=O)c2ccc(F)cc2)c2ccccc2n1	-	-	-	-	-	83.7
SMILES	PKD1 inh	Rad51 HR inh	L major viab	Wee1 stabilizer	Arbovirus anti	CHOP inhibitor
O=C(CN(C1CCCCC1)C1CCCCC1)N1CCc2ccccc2C1	-	-	64	-	-	87
CC(NC(=O)CN1C(=O)NC(Cc2ccccc2)(Cc2ccccc2)C1=O)C12CC3CC(CC(C3)C1)C2 (stereo unspecified)	-	-	-	-	-	83.9
COc1cccc(Cn2cccc(NC(=O)NC3CCCCC3)c2=O)c1	-	-	99	-	-	-
CN=c1scc(-c2ccc(F)cc2)n1/N=C/c1ccc(O)c(O)c1	-	-	100.0	-	-	71.9
NC(=O)N/N=C/c1c(Sc2nnnn2-c2ccccc2)nc2ccccn2c1=O	.	-	.	-	.	-
COc1ccc2cc(/C(C)=N/NC(=S)Nc3cc(S(=O)(=O)N4CCOCC4)ccc3N3CCOCC3)ccc2c1	-	-	75.0	-	-	-
COc1ccccc1NC(=O)COc1cc(Br)c(CNCCCN2CCOCC2)cc1OC	-	-	54.9	-	-	-
COc1ccc2oc3cc(C)[n+]([O-])c(-c4ccc(C)cc4)c3c2c1	-	-	-	-	46	-
COc1ccc(C(=O)C2CCCN(Cc3nc4ccccc4nc3C)C2)cc1OC (stereo unspecified)	-	.	80	-	-	-
CCCCOC(=O)c1ccc(NC(=O)C(=O)NCc2ccccn2)cc1	.	.	.	-	.	-
C/C(=N\Nc1ccc(S(=O)(=O)N2CCOCC2)cc1[N+](=O)[O-])C(C)C	-	-	-	-	-	-
Cn1cccc1-c1nc2ccccc2[nH]1	.	.	.	-	.	-
Cc1ccc(C)c(C(=O)CSc2nnc(C)s2)c1	-	-	-	-	-	-
CC1c2ccsc2CCN1S(=O)(=O)c1cccs1 (stereo unspecified)	.	-	.	-	.	-
COc1cccc(N2[C@@H](CC(=O)O)c3ccc(/C=C/C(=O)O)cc3S2(=O)=O)c1	.	-	.	.	.	.
Cc1ccc[n+](CC(=O)Nc2cc(C(F)(F)F)ccc2N2CCOCC2)c1	-	-	-	-	-	-
COc1cc2nc(CCc3ccccc3)oc(=O)c2cc1OC	-	-	-	-	-	-
O=C(CSc1nnc2c(n1)[nH]c1ccccc12)Nc1ccc(S(=O)(=O)Nc2ncccn2)cc1	-	-	-	-	-	-
O=C(Nc1ccccc1)N1CCN(c2cccc(C(F)(F)F)c2)CC1	-	-	90	-	-	-
COc1cc2c(cc1NC(=O)c1cc(-c3ccncc3)nc3ccccc13)oc1ccccc12	-	-	-	-	-	85
Cc1ccc(Nc2cc(C)nc(N3CCOCC3)n2)c(C)c1	-	-	76	-	-	-
COc1cccc(NC(=S)Nc2cccnc2)c1	-	-	51	-	-	-
CC1=C(C(=O)OC(C)C)C(c2cccnc2)C2=C(CC(C)(C)CC2=O)N1 (stereo unspecified)	-	-	92	-	-	-
Cc1ccc(CN2CCN(Cc3cccc4nccnc34)CC2CCO)cc1 (stereo unspecified)	.	.	.	-	.	-
CN1C(=O)/C(=C\C(=O)c2cccs2)c2ccccc21	-	-	100	-	-	-
COc1cccc(C2C=C(Nc3ccccc3)C(=O)N2c2ccccc2)c1 (stereo unspecified)	-	-	66.2	-	-	-
CC(C)Oc1ccc(/C=N/NC(=O)C(CSCc2ccccc2)NC(=O)c2ccc([N+](=O)[O-])cc2)cc1 (stereo unspecified)	-	-	-	-	-	76
